PMC9366314 (Acta Pharmaceutica Sinica. B, 2022)

Key:
[1] = tested on: 92.1 cells; assay: Rescue assay, siRNA GNAQ knockdown in 92.1 cells; format: cell-based; conditions: 10 and 20 μmol/L; 72 h
Outline: (§1)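 Cells were transfected with siRNA against GNA11 (MP41) or GNAQ (92.1), or with a matching control siRNA. After 48 h, cells were reseeded at 3000 cells/well and cultured 18–24 h. They were then exposed to test compound for 72 h. CCK-8 was added for 2–4 h and absorbance read at 450 nm. Data are mean ± SEM, n = 3.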

[2] = tested on: MP41 cells; assay: Cell cycle analysis by flow cytometry, MP41; format: cell-based; conditions: 48 h
Outline: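 MP41 cells were seeded at 3 × 10^5 cells/well, left overnight, then exposed to test compound for 48 h. Cells were washed and fixed in 70% ethanol at 4 °C for 12 h. Staining with RNase (100 μg/mL) and PI (50 μg/mL) ran at 37 °C for 0.5 h. Phase distribution was read by flow cytometry. Data are mean ± SEM, n = 3.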

[3] = tested on: MP41 xenograft; assay: MP41 xenograft model; format: in vivo, nude BALB/c nu/nu mice; conditions: 21 days
Outline: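 Nude BALB/c nu/nu mice (18–22 g, 6–8 weeks) bearing MP41 xenografts were randomised at n = 6/group. They received vehicle or test compound (5, 15 or 30 mg/kg/day) ip for 21 consecutive days. Body weight and tumour size were recorded every 2 days. Tumours were harvested on day 22 for weighing and H&E staining. Groups were compared by one-way ANOVA.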

[4] = tested on: MP41 cells; assay: Rescue assay, siRNA GNA11 knockdown in MP41 cells; format: cell-based; conditions: 72 h
Outline: as §1

[5] = Pharmacokinetic studies in ICR mice; format: in vivo; conditions: male, mouse, plasma
Outline: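 Male ICR mice received test compound at 5 mg/kg iv or 15 mg/kg po. Samples were centrifuged at 6800×g, 2–8 °C for 6 min, stored at −80 °C and quantified by LC–MS/MS.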

[6] = tested on: 92.1 cells; assay: Apoptosis assay by flow cytometry, 92.1; format: cell-based
[7] = tested on: 92.1 cells; assay: Clonogenic; format: cell-based; conditions: 1 and 3 μmol/L; 9 days
Outline: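 92.1 cells were exposed to test compound for 9 days, and colonies were counted with a colony counter. Data are mean ± SEM, n = 3.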

[8] = tested on: MP41 cells; assay: Transwell migration assay, MP41; format: cell-based; conditions: 3, 10, and 20 μmol/L; 48 h
Outline: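 MP41 cells were seeded at 1 × 10^4 cells/well in Transwell upper chambers, with RPMI-1640 plus 20% FBS in the lower chamber, and left overnight. Test compound was added for 48 h. Cells left in the upper chamber were removed, and cells on the lower side were stained with crystal violet for 0.5 h and counted by microscope at ×40.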

[9] = tested on: Gαq/11; assay: IP1 accumulation assay; format: cell-based; conditions: CHO-M1 cells, mean ± SEM (n = 3)
[10] = tested on: MP41 cells; assay: Clonogenic; format: cell-based; conditions: 1 and 3 μmol/L; 9 days
Outline: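 MP41 cells were seeded at 4000 cells/well and left overnight. They were exposed to test compound for 9 days, with medium and compound renewed every three days. Colonies were fixed in 4% paraformaldehyde for 15 min, stained with crystal violet for 0.5 h and counted with a colony counter. Data are mean ± SEM, n = 3.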

[11] = tested on: 92.1 cells; assay: Transwell invasion assay, 92.1; format: cell-based; conditions: 3, 10, and 20 μmol/L
[12] = Human liver microsome stability assay; format: in vitro ADME; conditions: liver microsomes, pH 7.4
Outline: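 Test compound (1 μmol/L) was preincubated for 5 min at 37 °C with human liver microsomes (0.5 mg/mL) in 100 mmol/L potassium phosphate, pH 7.4, with 5 mmol/L MgCl2. Reactions were started with 1 mmol/L NADPH. Aliquots were quenched with acetonitrile containing internal standard at 0, 5, 15, 30 and 45 min, centrifuged and analysed by LC–MS/MS for half-life and intrinsic clearance.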

[13] = tested on: MP41 cells; assay: Transwell invasion assay, MP41; format: cell-based; conditions: 3, 10, and 20 μmol/L
Outline: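 MP41 cells (1 × 10^4/well) were placed in Transwell upper chambers, with RPMI-1640 plus 20% FBS in the lower chamber, and left overnight. Cells were then exposed to test compound for 48 h. Non-migrated cells in the upper chamber were removed. Cells in the lower chamber were stained with crystal violet for 0.5 h and counted by microscope at ×100. Data are mean ± SEM, n = 3.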

[14] = tested on: Gαq/11; assay: AngII-induced intracellular Ca2+ release in HEK293-AT1R cells; format: cell-based; conditions: 100 μmol/L
Outline: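 HEK293 cells overexpressing AT1R were loaded with Fluo-4 AM at 37 °C for 1 h, then pretreated with test compound for 0.5 h. AngII was added at a range of concentrations to build a dose–response curve. Fluorescence was read at 485/525 nm excitation/emission. Data are mean ± SEM, n = 3.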

[15] = target: Gαq/11 (Homo sapiens, UniProt P50148); assay: Agonist; format: cell-based; conditions: HEK293-AT1R cells; different concentrations
Outline: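 HEK293 cells transiently co-transfected with AT1R, Gαq-RLuc8, unlabeled Gβ1 and Gγ2-Venus, replated 24 h after transfection and cultured overnight. Cells were pretreated 1 h with test compound at several concentrations, then AngII was added, followed by coelenterazine as luciferase substrate. BRET between Gα and Gβγ was read on a plate reader. Runs were in triplicate, mean ± SEM (n = 3).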

[16] = tested on: cleaved caspase-7, Bcl-2, and Mcl-1; assay: Western blot of apoptosis related proteins in UM cells; format: cell-based
Outline: (§2)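 Cells or xenograft tumour tissue were lysed in RIPA buffer with protease and phosphatase inhibitors. Lysates were cleared at 15,000 rpm, 4 °C for 15 min, and protein was quantified by BCA. Proteins were separated on 8%–12% SDS-PAGE, transferred to PVDF and blocked with 5% BSA. After primary and secondary antibodies, bands were detected by enhanced chemiluminescence.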

[17] = tested on: 92.1 cells; assay: Transwell migration assay, 92.1; format: cell-based; conditions: 3, 10, and 20 μmol/L; 48 h
[18] = tested on: phosphorylated ERK; assay: Western blot of phosphorylated ERK in MP41 xenograft tumor tissues; format: in vivo, mice; conditions: testing dose
Outline: as §2

Chain of Gαq/11 (Homo sapiens, UniProt P50148) (P50148 whole entry): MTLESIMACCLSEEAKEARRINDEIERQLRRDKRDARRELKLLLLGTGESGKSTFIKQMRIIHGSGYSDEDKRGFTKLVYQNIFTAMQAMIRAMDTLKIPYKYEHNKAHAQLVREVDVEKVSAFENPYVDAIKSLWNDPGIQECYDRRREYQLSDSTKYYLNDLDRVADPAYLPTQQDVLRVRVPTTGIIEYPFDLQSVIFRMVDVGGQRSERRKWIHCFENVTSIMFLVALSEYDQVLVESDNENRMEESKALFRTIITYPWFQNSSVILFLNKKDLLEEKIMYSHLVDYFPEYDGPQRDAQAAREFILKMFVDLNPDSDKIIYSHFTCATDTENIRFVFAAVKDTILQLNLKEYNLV
Chain of Gαq/11 (Homo sapiens, UniProt P50148) (P62873 2-340 partner limits assumed): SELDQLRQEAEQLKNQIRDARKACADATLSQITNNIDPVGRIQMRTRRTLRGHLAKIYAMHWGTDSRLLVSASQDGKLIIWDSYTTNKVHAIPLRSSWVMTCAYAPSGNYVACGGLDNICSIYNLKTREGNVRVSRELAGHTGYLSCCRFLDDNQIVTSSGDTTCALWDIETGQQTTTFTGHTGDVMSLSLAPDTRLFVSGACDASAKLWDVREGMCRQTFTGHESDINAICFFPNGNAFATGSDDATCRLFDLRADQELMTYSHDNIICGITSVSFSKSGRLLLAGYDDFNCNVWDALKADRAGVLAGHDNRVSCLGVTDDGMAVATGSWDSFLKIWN
Chain of Gαq/11 (Homo sapiens, UniProt P50148) (P59768 2-68 partner limits assumed): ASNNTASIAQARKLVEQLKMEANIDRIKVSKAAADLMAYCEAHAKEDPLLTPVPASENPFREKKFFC

AUC ([5]; iv, 5 mg/kg): 1620 ± 70 ng·h/mL
Cmax ([5]; iv, 5 mg/kg): 2470 ± 192 ng/mL
MRT ([5]; iv, 5 mg/kg): 1.1 ± 0.1 h
Tmax ([5]; iv, 5 mg/kg): 0.08 h
Vd ([5]; iv, 5 mg/kg): 3.9 ± 0.4 L/kg
clearance ([5]; iv, 5 mg/kg): 50.2 ± 2.1 mL/min/kg
half-life ([5]; iv, 5 mg/kg): 1.8 ± 0.2 h
AUC ([5]; po, 15 mg/kg): 2900 ± 358 ng·h/mL
Cmax ([5]; po, 15 mg/kg): 1040 ± 267 ng/mL
MRT ([5]; po, 15 mg/kg): 3.1 ± 0.7 h
Tmax ([5]; po, 15 mg/kg): 0.5 ± 0.4 h
bioavailability ([5]; po, 15 mg/kg): 59.5%
half-life ([5]; po, 15 mg/kg): 2.4 ± 0.7 h
CLint scaled at 1 μmol/L [12]: 30.2 mL/min/kg
half-life at 1 μmol/L [12]: 0.958 h
Structure (SMILES): CN1CCC[C@H]1CN1CCn2cc(-c3ccccc3)nc2[C@@H]1CC1CCCCC1 [GQ262]
Antiproliferative activity on GNAQ knockdown 92.1 cells [1]: no inhibitory effect on proliferation
Cellular proportion in G0/G1 phase ([2]; 3 μmol/L): 78.0%
Cellular proportion in G0/G1 phase ([2]; 10 μmol/L): 79.4%
Tumor growth inhibition (TGI) ([3]; 5 mg/kg/day ip): 55.2%
Tumor growth inhibition (TGI) ([3]; 15 mg/kg/day ip): 82.8%
Tumor growth inhibition (TGI) ([3]; 30 mg/kg/day ip): 106.6%
Body weight of the mice ([3]; 5, 15, 30 mg/kg/day ip): did not decline
Side effects during and after the treatment (H&E staining) ([3]; 5, 15, 30 mg/kg/day ip): did not observe manifest side effects
Antiproliferative activity on MP41 (si#control) ([4]; 5 and 10 μmol/L): remarkable antiproliferative activity
Antiproliferative activity on MP41 (si#GNA11) ([4]; GNA11 knockdown): could not inhibit MP41 cell proliferation
Apoptotic rate ([6]; 10 μmol/L): 9.34%
Apoptotic rate ([6]; 20 μmol/L): 17.5%
Colony formation of 92.1 cells [7]: obviously blocked the colony formation
MP41 cell migration [8]: remarkably and dose-dependently inhibited
IP1 inhibition at 10 μmol/L [9]: 57.2 ± 1.9%
Colony formation of MP41 cells [10]: obviously blocked the colony formation
92.1 cell invasion [11]: poor invasion
MP41 cell invasion [13]: poor invasion
Effect on AngII-stimulated Ca2+ release [14]: obviously suppressed the Ca^2+ release
Effect on AngII-induced BRET signals [15]: dose-dependently inhibitory efficacy on BRET signals
Bcl-2 and Mcl-1 levels [16]: down-regulation
Cleaved caspase-7 level [16]: up-regulation
92.1 cell migration [17]: remarkably and dose-dependently inhibited
Phosphorylated ERK expression in tumor tissues [18]: inhibited the phosphorylated ERK
